Calls of active or inactive are those of the source. No cut-off for these calls is given here.

For assay [1], the system named is K562. The assay is described as follows: In vitro antiproliferative activity against human K-562 cell line. The assay is classed as functional. The essentials:
(§1)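 SRB colorimetric growth assay. Cells seeded at 5×10^3 per well in RPMI and left to attach in drug-free medium for 18 h. Compounds were then added in DMSO/H2O 3:7 and exposed for 72 h. Cells were fixed with cold 50% TCA for 60 min at 4 °C and stained with 0.4% SRB for 10 min. Bound dye was solubilized in Tris and OD read at 490 nm. GI50 was derived from control, test and time-zero OD. Triplicate; values above 10 μM were scored NS.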

Assay [2] relates to IGROV-1. The assay is described as follows: In vitro antiproliferative activity against human IGROV-ET ovarian cell line; NS = Not significant. The assay is classed as functional, cell-based. The method, boiled down:
as §1

Assay [3] concerns DU-145. The assay is described as follows: In vitro antiproliferative activity against human DU-145 prostate cell line. The assay is classed as functional. The method, boiled down: as §1
Assay [4] has as its system IGROV-1. The assay is described as follows: In vitro antiproliferative activity against human IGROV ovarian cell line. The class given is functional. The essentials:
as §1

Assay [5] deals with LNCaP. The assay is described as follows: In vitro antiproliferative activity against human LN-caP prostate cell line. The assay is classed as functional. The method, boiled down:
as §1

Assay [6] deals with PANC-1. The assay is described as follows: In vitro antiproliferative activity against human PANC-1 pancreas cell line. The assay is classed as functional. The method, boiled down:
as §1

Assay [7] relates to HT-29. The assay is described as follows: In vitro antiproliferative activity against human HT-29 colon cell line. The class given is functional. The method, boiled down:
as §1

For assay [8], the system named is LoVo. The assay is described as follows: In vitro antiproliferative activity against human LOVO colon cell line. The class given is functional. The essentials: as §1
Assay [9] relates to LoVo. The assay is described as follows: In vitro antiproliferative activity against human LOVO-DOX colon cell line; NS = Not significant. The class given is functional, cell-based. The essentials:
as §1

Assay [10] relates to SK-BR-3. The assay is described as follows: In vitro antiproliferative activity against human SK-BR-3 breast cell line. The class given is functional. The essentials:
as §1

For assay [11], the system named is HeLa. The assay is described as follows: In vitro antiproliferative activity against human HeLa-APL cervix cell line. The assay is classed as functional. The method, boiled down:
as §1

Assay [12] relates to SK-MEL-28. The assay is described as follows: In vitro antiproliferative activity against human MEL-28 melanoma cell line. The assay is classed as functional. The essentials:
as §1

For assay [13], the system named is A549. The assay is described as follows: In vitro antiproliferative activity against human A-549 NSCL cell line. The assay is classed as functional. The essentials:
as §1

The subject of assay [14] is HeLa. The assay is described as follows: In vitro antiproliferative activity against human HeLa cervix cell line. The assay is classed as functional. The essentials: as §1
Assay [15] relates to IGROV-1. The assay is described as follows: In vitro antiproliferative activity against human IGROV-ET ovarian cell line. The class given is functional. The essentials:
as §1

Assay [16] relates to LoVo. The assay is described as follows: In vitro antiproliferative activity against human LOVO-DOX colon cell line. The assay is classed as functional. The method, boiled down: as §1
The subject of assay [17] is HeLa. The assay is described as follows: In vitro antiproliferative activity against human HeLa-APL cervix cell line; NS = Not significant. The class given is functional, cell-based. The essentials:
as §1

Assay [18] relates to PANC-1. The assay is described as follows: In vitro antiproliferative activity against human PANC-1 pancreas cell line; NS = Not significant. The class given is functional, cell-based. The method, boiled down: as §1
Assay [19] deals with DU-145. The assay is described as follows: In vitro antiproliferative activity against human DU-145 prostate cell line; NS = Not significant. The assay is classed as functional, cell-based. The method, boiled down:
as §1

Assay [20] deals with A549. The assay is described as follows: In vitro antiproliferative activity against human A-549 NSCL cell line; NS = Not significant. The class given is functional, cell-based. The essentials:
as §1

Assay [21] has as its system HT-29. The assay is described as follows: In vitro antiproliferative activity against human HT-29 colon cell line; NS = Not significant. The class given is functional, cell-based. The method, boiled down:
as §1

In assay [22] the test system is HeLa. The assay is described as follows: In vitro antiproliferative activity against human HeLa cervix cell line; NS = Not significant. The assay is classed as functional, cell-based. The essentials:
as §1

For assay [23], the system named is SK-MEL-28. The assay is described as follows: In vitro antiproliferative activity against human MEL-28 melanoma cell line; NS = Not significant. The assay is classed as functional, cell-based. The method, boiled down: as §1
In assay [24] the test system is LoVo. The assay is described as follows: In vitro antiproliferative activity against human LOVO colon cell line; NS = Not significant. The assay is classed as functional, cell-based. The essentials:
as §1

For assay [25], the system named is K562. The assay is described as follows: In vitro antiproliferative activity against human K-562 cell line; NS = Not significant. The class given is functional, cell-based. The essentials:
as §1

Consider `CCOc1ccc(-c2n[n+]3c4ccccc4ccc3c3ccc4ccccc4c23)cc1`, for which the GI50 came to 6700 nM in assay [1]; 5800 nM in assay [3]; 2600 nM in assay [4]; 2600 nM in assay [5]; 4900 nM in assay [6]; 5400 nM in assay [7]. Also, the concentration for 50% growth inhibition (GI50) in assay [8] stood at 6300 nM; in assay [10], 3900 nM; in assay [11], 7400 nM; in assay [12] it was 5300 nM; in [13], 6000 nM; in assay [14], 4600 nM. Also, the GI50 entry in assay [2] and in [9] was “inactive” in each case.

Regarding `CCOc1ccc(-c2n[n+]3c4ccc(C)cc4ccc3c3ccc4ccccc4c23)cc1`, the GI50 in [1] came to 100 nM; in assay [15], 1700 nM; in assay [3], 500 nM; in assay [4], 400 nM; in assay [5] it was 70 nM; in assay [6], 400 nM. Besides, the GI50 was 200 nM in [7]; 300 nM in assay [8]; 500 nM in [10]; 600 nM in assay [11]; 400 nM in assay [12]; 500 nM in assay [13]. Moreover, the GI50 in assay [14] was determined as 300 nM. Further, the GI50 result in assay [9] is “inactive”.

Take `c1ccc(-c2n[n+]3c4ccccc4ccc3c3ccc4ccccc4c23)cc1`: the GI50 in assay [1] was found to be 400 nM; in assay [15] it was 2000 nM; in assay [3], 1000 nM; in assay [4], 500 nM; in assay [5], 300 nM; in assay [6], 1300 nM. In addition, the GI50 in assay [7] is 400 nM; in [8] it was 600 nM; in [16] it was 3500 nM; in [10], 500 nM; in assay [11] it was 100 nM; in [12] it was 1000 nM. Further, the GI50 is 800 nM in [13] and 700 nM in assay [14].

With `c1ccc(-c2n[n+]3ccccc3c3ccc4ccccc4c23)cc1`, the GI50 entry in [17], in assay [18], in assay [19], in [2], in assay [20] and in [9] was “inactive” each time. Besides, the GI50 result in [21], in [22], in assay [23] and in [24] was “inactive” throughout. Moreover, the GI50 worked out at 7600 nM in assay [1], 100 nM in assay [4], 5200 nM in assay [5] and 9700 nM in [10].

Take `Cc1ccc2c(ccc3c4ccc5ccccc5c4c(-c4ccccc4)n[n+]23)c1`: the GI50 result in [17] is “inactive”. For the same molecule, the GI50 amounted to 200 nM in [1]; 1800 nM in assay [15]; 500 nM in assay [3]; 500 nM in assay [4]; 200 nM in assay [5]; 700 nM in assay [6]. In addition, the GI50 was 400 nM in assay [7]; 400 nM in assay [8]; 3600 nM in assay [16]; 500 nM in assay [10]; 500 nM in [12]; 600 nM in [13]. This molecule also registered a GI50 in assay [14] of 500 nM.

As for `Cc1cccc2c3ccc4ccccc4c3c(-c3ccccc3)n[n+]12`, the GI50 in assay [1] was 1500 nM; in [15] it was 2900 nM; in assay [3], 3100 nM; in [4], 1700 nM; in assay [5], 400 nM; in [6], 3400 nM. In addition, the GI50 in assay [7] was found to be 1200 nM; in [8] it was 3000 nM; in assay [16], 5400 nM; in assay [10], 500 nM; in assay [11], 4100 nM; in assay [12], 2500 nM. The figures for the GI50 in [13] and in assay [14] were 4200 nM and 3800 nM, respectively.

In the case of `CCOc1ccc(-c2n[n+]3ccccc3c3ccc4ccccc4c23)cc1`, the GI50 in [1] turned out to be 1200 nM; in assay [15] it was 8600 nM; in assay [3] it was 4800 nM; in assay [4], 3800 nM; in [5] it was 500 nM; in [6] it was 2100 nM. Moreover, the GI50 in assay [7] is 1100 nM; in assay [8] it was 2900 nM; in assay [16], 8000 nM; in [10], 1200 nM; in assay [11] it was 5000 nM; in [12], 2600 nM. For the same molecule, the GI50 in assay [13] worked out at 3000 nM; in assay [14] it was 3100 nM.

Regarding `CCOc1ccc(-c2n[n+]3c(C)cccc3c3ccc4ccccc4c23)cc1`, the GI50 in assay [1] came out at 600 nM; in assay [15], 4500 nM; in assay [3] it was 1800 nM; in assay [4] it was 2400 nM; in assay [5], 400 nM; in assay [6] it was 1000 nM. Also, the GI50 in [7] stood at 600 nM; in assay [8], 1000 nM; in assay [16], 7000 nM; in assay [10] it was 500 nM; in assay [11], 1400 nM; in assay [12], 1200 nM. Further, the 50% growth inhibitory concentration (GI50) in assay [13] is 800 nM; in assay [14], 1300 nM.

As to `COc1cccc2c1C(=O)c1c(O)c3c(c(O)c1C2=O)C[C@@](O)(C(=O)CO)C[C@@H]3O[C@H]1C[C@H](N)[C@H](O)[C@H](C)O1` [DOXORUBICIN], the GI50 in [1] is 30 nM; in assay [15] it was 2400 nM; in assay [3], 20 nM; in assay [4], 4400 nM; in assay [5], 20 nM; in assay [6], 3500 nM. Moreover, the GI50 came out at 3100 nM in assay [7]; 10 nM in assay [8]; 2400 nM in assay [16]; 1100 nM in assay [10]; 10 nM in [11]; 3100 nM in [12]. The GI50 in assay [13] came out at 70 nM; in [14], 10 nM.

With `Cc1cc[n+]2nc(-c3ccccc3)c3c4ccccc4ccc3c2c1`, the GI50 result in assay [17], in [18], in [19], in assay [2], in assay [20] and in [9] was “inactive” in each case. For the same molecule, the GI50 result in assay [25], in assay [21], in assay [22] and in [24] was “inactive” in each case. The GI50 stood at 6500 nM in [4], 4000 nM in assay [5], 4600 nM in [10] and 8400 nM in assay [12].

In general, GI50 refers to the concentration giving 50% growth inhibition.
